Results taken from ChEMBL document CHEMBL4837264, “Rational Design, Optimization, and Biological Evaluation of Novel MEK4 Inhibitors against Pancreatic Adenocarcinoma” (ACS Med Chem Lett, 2021).
Active and inactive are the calls of the source. No cut-off for these calls is given here.

What was measured:
[1] = target: T1, Dual specificity mitogen-activated protein kinase kinase 3 (Homo sapiens) (UniProt P46734); experiment: Inhibition of human wild type full length MEK3 (M1 to S318) expressed in mammalian expression system at 1 uM measured by Kinomescan assay
T1 sequence (whole entry): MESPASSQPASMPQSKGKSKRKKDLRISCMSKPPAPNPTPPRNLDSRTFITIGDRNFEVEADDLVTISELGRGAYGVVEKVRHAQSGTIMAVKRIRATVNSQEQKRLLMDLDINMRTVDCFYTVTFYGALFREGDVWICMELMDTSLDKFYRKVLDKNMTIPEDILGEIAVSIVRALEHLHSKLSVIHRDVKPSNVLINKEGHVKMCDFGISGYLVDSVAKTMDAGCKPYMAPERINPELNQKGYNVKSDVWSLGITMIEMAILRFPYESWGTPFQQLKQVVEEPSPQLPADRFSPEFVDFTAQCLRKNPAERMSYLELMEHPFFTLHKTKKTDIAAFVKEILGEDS

[2] = target: T2, Dual specificity mitogen-activated protein kinase kinase 5 (Homo sapiens) (UniProt Q13163); experiment: Inhibition of human wild type partial length MEK5 (L98 to P448 residues) expressed in mammalian expression system at 1 uM measured by Kinomescan assay
T2 sequence (whole entry): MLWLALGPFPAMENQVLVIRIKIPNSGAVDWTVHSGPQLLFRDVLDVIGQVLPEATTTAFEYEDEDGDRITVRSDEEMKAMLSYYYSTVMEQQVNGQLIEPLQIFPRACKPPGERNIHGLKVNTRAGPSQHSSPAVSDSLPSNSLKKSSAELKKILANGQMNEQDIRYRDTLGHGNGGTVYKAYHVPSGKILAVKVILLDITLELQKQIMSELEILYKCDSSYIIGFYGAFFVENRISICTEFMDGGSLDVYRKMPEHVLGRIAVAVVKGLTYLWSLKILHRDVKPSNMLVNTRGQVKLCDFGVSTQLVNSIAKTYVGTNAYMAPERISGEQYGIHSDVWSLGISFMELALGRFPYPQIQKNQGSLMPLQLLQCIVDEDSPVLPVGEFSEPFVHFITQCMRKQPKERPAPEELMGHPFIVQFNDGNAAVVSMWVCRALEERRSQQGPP

[3] = target: T3, Dual specificity mitogen-activated protein kinase kinase 6 (Homo sapiens) (UniProt P52564); experiment: Inhibition of human wild type partial length MEK6 (K36 to D344 residues) expressed in bacterial expression system at 1 uM measured by Kinomescan assay
T3 sequence (whole entry): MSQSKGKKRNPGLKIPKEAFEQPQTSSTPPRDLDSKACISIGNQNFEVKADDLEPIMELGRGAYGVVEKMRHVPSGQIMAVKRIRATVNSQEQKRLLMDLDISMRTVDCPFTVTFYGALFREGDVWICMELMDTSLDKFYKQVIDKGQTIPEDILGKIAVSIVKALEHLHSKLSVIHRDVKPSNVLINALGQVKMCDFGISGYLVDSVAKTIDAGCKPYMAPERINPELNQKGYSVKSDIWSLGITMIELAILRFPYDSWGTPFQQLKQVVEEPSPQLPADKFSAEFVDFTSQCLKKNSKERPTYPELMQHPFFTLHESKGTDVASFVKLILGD

[4] = target: T4, Dual specificity mitogen-activated protein kinase kinase 7 (Homo sapiens) (UniProt O14733); experiment: Inhibition of human wild type full length MEK7 (M1 to R417 residues) expressed in mammalian expression system at 1 uM measured by Kinomescan assay
T4 sequence (whole entry): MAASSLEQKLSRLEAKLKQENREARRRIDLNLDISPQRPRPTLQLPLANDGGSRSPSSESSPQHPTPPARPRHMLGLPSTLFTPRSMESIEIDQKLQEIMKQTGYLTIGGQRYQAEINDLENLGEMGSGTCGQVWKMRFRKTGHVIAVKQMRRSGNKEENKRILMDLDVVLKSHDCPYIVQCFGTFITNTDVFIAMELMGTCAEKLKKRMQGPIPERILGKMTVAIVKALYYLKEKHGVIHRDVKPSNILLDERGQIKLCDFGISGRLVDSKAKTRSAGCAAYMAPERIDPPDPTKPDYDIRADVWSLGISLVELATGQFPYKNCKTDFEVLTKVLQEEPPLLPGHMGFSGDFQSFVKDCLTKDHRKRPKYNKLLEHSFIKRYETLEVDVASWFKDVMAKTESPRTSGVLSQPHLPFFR

[5] = target: T1, Dual specificity mitogen-activated protein kinase kinase 3 (Homo sapiens); experiment: Inhibition of human wild type full length MEK3 (M1 to S318) expressed in mammalian expression system at 10 uM measured by Kinomescan assay
Outline: (§1)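 Kinome-wide binding scan on the scanEDGE DiscoverX platform, covering 97 kinases, each tested at a single compound concentration of 10 μM.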

[6] = target: T2, Dual specificity mitogen-activated protein kinase kinase 5 (Homo sapiens); experiment: Inhibition of human wild type partial length MEK5 (L98 to P448 residues) expressed in mammalian expression system at 10 uM measured by Kinomescan assay; outline: as §1
[7] = target: T3, Dual specificity mitogen-activated protein kinase kinase 6 (Homo sapiens); experiment: Inhibition of human wild type partial length MEK6 (K36 to D344 residues) expressed in bacterial expression system at 10 uM measured by Kinomescan assay; outline: as §1
[8] = target: T4, Dual specificity mitogen-activated protein kinase kinase 7 (Homo sapiens); experiment: Inhibition of human wild type full length MEK7 (M1 to R417 residues) expressed in mammalian expression system at 10 uM measured by Kinomescan assay
[9] = target: Mitogen-activated protein kinase 3 (Homo sapiens) (UniProt P27361); experiment: Inhibition of wild type full length human ERK1 (M1 to P397 residues) expressed in bacterial expression system at 10 uM measured by Kinomescan assay; outline: as §1
[10] = target: Serine/threonine-protein kinase B-raf (Homo sapiens) (UniProt P15056); experiment: Inhibition of wild type partial length human BRAF (S429 to E741) expressed in mammalian expression system at 10 uM measured by Kinomescan assay; outline: as §1
[11] = target: RAF proto-oncogene serine/threonine-protein kinase (Homo sapiens) (UniProt P04049); experiment: Inhibition of wild type partial length human RAF(I330 to T640 residues) expressed in bacterial expression system at 10 uM measured by Kinomescan assay; outline: as §1
[12] = target: Mitogen-activated protein kinase 8 (Homo sapiens) (UniProt P45983); experiment: Inhibition of wild type full length human JNK1 (M1 to Q384 residues) expressed in mammalian expression system at 10 uM measured by Kinomescan assay; outline: as §1
[13] = target: Mitogen-activated protein kinase 9 (Homo sapiens) (UniProt P45984); experiment: Inhibition of wild type full length human JNK2 (M1 to Q382 residues) expressed in mammalian expression system at 10 uM measured by Kinomescan assay; outline: as §1
[14] = target: Mitogen-activated protein kinase 10 (Homo sapiens) (UniProt P53779); experiment: Inhibition of wild type partial length human JNK3 (V28 to Q422 residues) expressed in mammalian expression system at 10 uM measured by Kinomescan assay; outline: as §1
[15] = Metabolic stability in human liver microsomes assessed as half life by microsome assay; type: ADME
Cytochrome P450 3A4 = Cytochrome P450 3A4 (Homo sapiens, UniProt P08684); experiment: Inhibition of CYP3A4 (unknown origin); type: ADME
Cytochrome P450 3A5 = Cytochrome P450 3A5 (Homo sapiens, UniProt P20815); experiment: Inhibition of CYP3A5 (unknown origin); type: ADME
Cytochrome P450 2D6 = Cytochrome P450 2D6 (Homo sapiens, UniProt P10635); experiment: Inhibition of CYP2D6 (unknown origin); type: ADME
Cytochrome P450 2C9 = Cytochrome P450 2C9 (Homo sapiens, UniProt P11712); experiment: Inhibition of CYP2C9 (unknown origin); type: ADME
Cytochrome P450 1A2 = Cytochrome P450 1A2 (Homo sapiens, UniProt P05177); experiment: Inhibition of CYP1A2 (unknown origin); type: ADME
Cytochrome P450 2C19 = Cytochrome P450 2C19 (Homo sapiens, UniProt P33261); experiment: Inhibition of CYP2C19 (unknown origin); type: ADME
HPAF-II [16] = experiment: Antiproliferative activity against human HPAF-II cells assessed as inhibition of cell proliferation measured after 72 hrs; type: functional, cell-based
Outline: (§2)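 Cells (~30,000; HEK293T, or pancreatic CD18 and MiaPaCa2) exposed to DMSO or a range of inhibitor doses for 72 h, then trypsinized and counted. Counts normalized to the DMSO control. Mean ± SD; three biological replicates; one-way ANOVA.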

MIA PaCa-2 [17] = experiment: Antiproliferative activity against human MIA PaCa-2 cells assessed as inhibition of cell proliferation measured after 72 hrs; type: functional, cell-based; outline: as §2
[18] = target: T4, Dual specificity mitogen-activated protein kinase kinase 7 (Homo sapiens); experiment: Inhibition of human MEK7 in human HEK293T cells assessed as decrease of MEK7 expression in presence of anisomycin at 100 uM measured after 5 hrs by Western blot assay; type: cell-based
Outline: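 HEK293T cells pretreated with anisomycin (3 μg/mL) for 45 min, then exposed to inhibitor (100 μM) for 5 h. MEK7 levels were read by Western blot with HSP90 as loading control. Blots are representative of at least three biological replicates.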

[19] = target: T1, Dual specificity mitogen-activated protein kinase kinase 3 (Homo sapiens); experiment: Inhibition of human MEK3 in human HEK293T cells assessed as inhibition of anisomycin-induced p38 MAPK phosphorylation at 100 uM measured after 5 hrs by Western blot assay; type: cell-based
Outline: (§3)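 HEK293T cells pretreated with anisomycin (3 μg/mL) for 45 min, then given inhibitor (100 μM) for 5 h. Phospho- and total p42/44 MAPK and p38 MAPK, plus MEK7, detected by Western blot with HSP90 as loading control. Blots representative of at least three biological replicates.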

[20] = target: T3, Dual specificity mitogen-activated protein kinase kinase 6 (Homo sapiens); experiment: Inhibition of human MEK6 in human HEK293T cells assessed as inhibition of anisomycin-induced p38 MAPK phosphorylation at 100 uM measured after 5 hrs by Western blot assay; type: cell-based; outline: as §3
[21] = target: Dual specificity mitogen-activated protein kinase kinase 1 (Homo sapiens) (UniProt Q02750); experiment: Inhibition of human MEK1 in human HEK293T cells assessed as reversal of anisomycin-induced decrease of p42/44 MAPK phosphorylation at 100 uM measured after 5 hrs by Western blot assay; type: cell-based; outline: as §3
[22] = target: Dual specificity mitogen-activated protein kinase kinase 2 (Homo sapiens) (UniProt P36507); experiment: Inhibition of human MEK2 in human HEK293T cells assessed as reversal of anisomycin-induced decrease of p42/44 MAPK phosphorylation at 100 uM measured after 5 hrs by Western blot assay; type: cell-based; outline: as §3
[23] = target: Dual specificity mitogen-activated protein kinase kinase 1 (Homo sapiens) (UniProt Q02750); experiment: Inhibition of human MEK1 in human HPAF-II cells assessed as decrease of p42/44 MAPK phosphorylation in presence of U0126 at 10 uM measured after 5 hrs by Westren blot assay; type: cell-based
Outline: (§4)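 CD18 or MiaPaCa2 cells pretreated with U0126 (1 or 5 μM) for 1 h, then MEK4 inhibitor (10 μM) added for 5 h. Phospho- and total p42/44 MAPK detected by Western blot with HSP90 as loading control. Blots representative of at least three biological replicates.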

[24] = target: Dual specificity mitogen-activated protein kinase kinase 2 (Homo sapiens) (UniProt P36507); experiment: Inhibition of human MEK2 in human HPAF-II cells assessed as decrease of p42/44 MAPK phosphorylation in presence of U0126 at 10 uM measured after 5 hrs by Westren blot assay; type: cell-based
[25] = target: Dual specificity mitogen-activated protein kinase kinase 1 (Homo sapiens) (UniProt Q02750); experiment: Inhibition of human MEK1 in human MIA PaCa-2 cells assessed as decrease of p42/44 MAPK phosphorylation in presence of U0126 at 10 uM measured after 5 hrs by Westren blot assay; type: cell-based; outline: as §4
[26] = target: Dual specificity mitogen-activated protein kinase kinase 2 (Homo sapiens) (UniProt P36507); experiment: Inhibition of human MEK2 in human MIA PaCa-2 cells assessed as decrease of p42/44 MAPK phosphorylation in presence of U0126 at 10 uM measured after 5 hrs by Westren blot assay; type: cell-based; outline: as §4
HPAF-II [27] = experiment: Antiproliferative activity against human HPAF-II cells assessed as inhibition of cell proliferation in presence of […] at 10 uM measured after 72 hrs; type: functional, cell-based
Outline: (§5)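 CD18 or MiaPaCa2 cells (~30,000) treated for 72 h with DMSO, U0126 (1 or 5 μM), MEK4 inhibitor (10 μM), or the combination. Cells trypsinized and counted, with counts normalized to DMSO; two-way ANOVA. Interaction expressed as CDI = AB/(A × B) from the normalized ratios, mean ± SEM of three biological replicates.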

MIA PaCa-2 [28] = experiment: Antiproliferative activity against human MIA PaCa-2 cells assessed as inhibition of cell proliferation in presence of […] at 10 uM measured after 72 hrs; type: functional, cell-based; outline: as §5

Chain of Dual specificity mitogen-activated protein kinase kinase 1 (Homo sapiens) (Q02750 whole entry): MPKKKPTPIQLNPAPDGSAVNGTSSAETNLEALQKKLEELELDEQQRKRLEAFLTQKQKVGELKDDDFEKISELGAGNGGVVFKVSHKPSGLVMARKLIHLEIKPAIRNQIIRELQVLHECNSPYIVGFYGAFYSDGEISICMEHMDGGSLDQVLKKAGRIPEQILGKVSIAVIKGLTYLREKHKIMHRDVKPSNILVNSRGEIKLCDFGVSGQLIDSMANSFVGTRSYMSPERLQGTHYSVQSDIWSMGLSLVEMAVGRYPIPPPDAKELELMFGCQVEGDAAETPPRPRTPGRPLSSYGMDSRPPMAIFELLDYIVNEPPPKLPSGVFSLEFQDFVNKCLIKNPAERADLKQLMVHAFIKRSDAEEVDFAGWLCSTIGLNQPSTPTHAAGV
Chain of Dual specificity mitogen-activated protein kinase kinase 2 (Homo sapiens) (P36507 whole entry): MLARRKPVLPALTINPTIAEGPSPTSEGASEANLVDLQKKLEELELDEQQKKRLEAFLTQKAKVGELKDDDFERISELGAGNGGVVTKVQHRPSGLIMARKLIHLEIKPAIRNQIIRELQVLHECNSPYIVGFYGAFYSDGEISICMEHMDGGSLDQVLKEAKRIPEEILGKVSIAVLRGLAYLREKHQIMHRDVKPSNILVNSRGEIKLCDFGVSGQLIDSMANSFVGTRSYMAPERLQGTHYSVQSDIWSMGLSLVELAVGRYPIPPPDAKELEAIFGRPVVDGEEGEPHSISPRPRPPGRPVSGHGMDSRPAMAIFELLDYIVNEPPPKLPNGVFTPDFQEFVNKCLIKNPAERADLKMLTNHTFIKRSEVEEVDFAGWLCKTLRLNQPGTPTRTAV
Chain of Cytochrome P450 2C19 (P33261 whole entry): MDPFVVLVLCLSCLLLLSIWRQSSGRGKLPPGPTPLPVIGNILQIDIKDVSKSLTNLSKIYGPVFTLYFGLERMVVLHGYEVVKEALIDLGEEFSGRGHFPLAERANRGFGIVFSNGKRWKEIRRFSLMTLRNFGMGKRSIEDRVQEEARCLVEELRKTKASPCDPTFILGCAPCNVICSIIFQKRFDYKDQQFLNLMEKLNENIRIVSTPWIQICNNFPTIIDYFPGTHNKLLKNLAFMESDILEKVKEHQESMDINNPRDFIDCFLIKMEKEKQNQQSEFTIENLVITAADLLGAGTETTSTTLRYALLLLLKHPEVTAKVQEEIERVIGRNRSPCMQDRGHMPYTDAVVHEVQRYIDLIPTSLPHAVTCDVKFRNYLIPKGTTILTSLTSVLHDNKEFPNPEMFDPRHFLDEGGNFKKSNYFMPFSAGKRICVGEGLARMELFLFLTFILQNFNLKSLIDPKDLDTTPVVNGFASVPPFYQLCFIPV
Chain of Cytochrome P450 3A5 (P20815 whole entry): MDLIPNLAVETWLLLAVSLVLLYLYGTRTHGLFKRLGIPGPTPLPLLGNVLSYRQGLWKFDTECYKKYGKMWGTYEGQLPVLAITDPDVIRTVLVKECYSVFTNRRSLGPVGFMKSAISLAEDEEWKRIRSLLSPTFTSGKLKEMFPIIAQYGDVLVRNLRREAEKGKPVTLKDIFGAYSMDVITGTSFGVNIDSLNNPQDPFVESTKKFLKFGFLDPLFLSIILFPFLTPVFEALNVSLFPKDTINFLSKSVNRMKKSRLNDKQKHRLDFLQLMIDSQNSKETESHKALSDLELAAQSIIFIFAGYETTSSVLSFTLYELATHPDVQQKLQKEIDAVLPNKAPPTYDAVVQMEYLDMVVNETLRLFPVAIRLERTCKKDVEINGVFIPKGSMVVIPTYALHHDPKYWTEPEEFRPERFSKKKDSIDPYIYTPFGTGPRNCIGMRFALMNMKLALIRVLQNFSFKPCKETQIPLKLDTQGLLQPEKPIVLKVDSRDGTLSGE
Chain of RAF proto-oncogene serine/threonine-protein kinase (Homo sapiens) (P04049 whole entry, the tested form may be a part): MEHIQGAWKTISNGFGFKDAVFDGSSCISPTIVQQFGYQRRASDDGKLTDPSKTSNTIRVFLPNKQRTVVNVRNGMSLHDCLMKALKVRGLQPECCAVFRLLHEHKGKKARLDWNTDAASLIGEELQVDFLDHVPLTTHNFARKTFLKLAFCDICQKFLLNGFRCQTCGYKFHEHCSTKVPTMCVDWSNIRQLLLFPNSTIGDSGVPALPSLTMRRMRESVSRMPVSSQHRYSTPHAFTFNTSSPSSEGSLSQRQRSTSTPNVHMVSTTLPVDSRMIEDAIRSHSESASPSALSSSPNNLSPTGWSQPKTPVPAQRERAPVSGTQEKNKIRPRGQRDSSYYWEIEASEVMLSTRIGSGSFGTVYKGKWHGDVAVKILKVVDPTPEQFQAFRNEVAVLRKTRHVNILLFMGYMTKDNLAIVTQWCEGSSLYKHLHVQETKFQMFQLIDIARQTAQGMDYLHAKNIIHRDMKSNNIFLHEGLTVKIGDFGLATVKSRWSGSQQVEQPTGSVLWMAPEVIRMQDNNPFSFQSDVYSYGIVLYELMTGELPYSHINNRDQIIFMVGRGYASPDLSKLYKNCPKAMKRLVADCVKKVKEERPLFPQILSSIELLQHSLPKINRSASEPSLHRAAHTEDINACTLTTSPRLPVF
Chain of Mitogen-activated protein kinase 3 (Homo sapiens) (P27361 whole entry, the tested form may be a part): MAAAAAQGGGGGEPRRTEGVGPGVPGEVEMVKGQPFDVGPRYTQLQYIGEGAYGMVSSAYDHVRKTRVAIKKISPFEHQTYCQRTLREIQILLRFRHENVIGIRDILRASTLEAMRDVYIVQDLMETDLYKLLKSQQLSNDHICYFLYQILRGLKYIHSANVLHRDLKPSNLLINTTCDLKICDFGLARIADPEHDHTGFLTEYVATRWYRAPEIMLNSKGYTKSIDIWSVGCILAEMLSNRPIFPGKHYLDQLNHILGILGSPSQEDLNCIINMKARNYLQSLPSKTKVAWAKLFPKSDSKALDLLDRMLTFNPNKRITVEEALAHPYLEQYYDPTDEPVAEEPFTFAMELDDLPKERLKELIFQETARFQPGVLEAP
Chain of Cytochrome P450 3A4 (P08684 whole entry): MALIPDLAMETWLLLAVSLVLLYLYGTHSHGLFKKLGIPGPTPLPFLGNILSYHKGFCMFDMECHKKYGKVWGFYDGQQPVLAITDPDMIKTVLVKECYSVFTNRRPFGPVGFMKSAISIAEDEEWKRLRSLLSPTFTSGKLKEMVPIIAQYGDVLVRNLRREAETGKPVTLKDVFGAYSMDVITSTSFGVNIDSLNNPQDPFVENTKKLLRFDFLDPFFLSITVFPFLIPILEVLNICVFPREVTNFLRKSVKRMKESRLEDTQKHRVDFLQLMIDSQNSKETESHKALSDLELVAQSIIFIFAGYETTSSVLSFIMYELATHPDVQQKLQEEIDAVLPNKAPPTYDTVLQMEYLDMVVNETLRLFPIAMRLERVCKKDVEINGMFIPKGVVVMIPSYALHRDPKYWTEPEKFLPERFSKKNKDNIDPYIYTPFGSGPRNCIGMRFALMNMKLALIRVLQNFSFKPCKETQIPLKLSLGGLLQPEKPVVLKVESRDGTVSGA
Chain of Cytochrome P450 2D6 (P10635 whole entry): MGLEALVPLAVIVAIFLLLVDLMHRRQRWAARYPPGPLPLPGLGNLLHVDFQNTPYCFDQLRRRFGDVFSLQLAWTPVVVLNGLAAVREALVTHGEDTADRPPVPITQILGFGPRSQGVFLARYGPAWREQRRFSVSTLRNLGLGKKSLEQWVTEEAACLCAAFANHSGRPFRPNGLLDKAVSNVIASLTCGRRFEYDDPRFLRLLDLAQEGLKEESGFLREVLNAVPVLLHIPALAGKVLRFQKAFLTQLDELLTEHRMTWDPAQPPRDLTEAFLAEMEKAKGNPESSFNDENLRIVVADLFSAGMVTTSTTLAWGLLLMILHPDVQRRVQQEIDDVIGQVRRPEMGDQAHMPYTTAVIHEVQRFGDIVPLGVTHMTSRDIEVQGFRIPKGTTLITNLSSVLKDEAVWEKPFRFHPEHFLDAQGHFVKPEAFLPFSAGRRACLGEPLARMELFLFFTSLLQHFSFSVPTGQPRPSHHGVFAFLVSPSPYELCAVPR
Chain of Mitogen-activated protein kinase 9 (Homo sapiens) (P45984 whole entry, looked up, the tested form may be a part): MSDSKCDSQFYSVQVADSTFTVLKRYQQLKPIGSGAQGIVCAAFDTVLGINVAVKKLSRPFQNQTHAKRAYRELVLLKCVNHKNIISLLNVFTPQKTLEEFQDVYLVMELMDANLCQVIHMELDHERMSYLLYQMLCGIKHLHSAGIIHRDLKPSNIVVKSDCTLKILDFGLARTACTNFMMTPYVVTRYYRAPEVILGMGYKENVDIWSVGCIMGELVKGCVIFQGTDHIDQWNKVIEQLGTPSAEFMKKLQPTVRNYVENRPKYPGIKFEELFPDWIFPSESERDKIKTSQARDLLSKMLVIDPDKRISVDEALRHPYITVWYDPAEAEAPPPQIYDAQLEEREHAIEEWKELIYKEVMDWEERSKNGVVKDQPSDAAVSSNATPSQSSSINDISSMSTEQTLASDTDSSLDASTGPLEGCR
Chain of Cytochrome P450 1A2 (P05177 whole entry): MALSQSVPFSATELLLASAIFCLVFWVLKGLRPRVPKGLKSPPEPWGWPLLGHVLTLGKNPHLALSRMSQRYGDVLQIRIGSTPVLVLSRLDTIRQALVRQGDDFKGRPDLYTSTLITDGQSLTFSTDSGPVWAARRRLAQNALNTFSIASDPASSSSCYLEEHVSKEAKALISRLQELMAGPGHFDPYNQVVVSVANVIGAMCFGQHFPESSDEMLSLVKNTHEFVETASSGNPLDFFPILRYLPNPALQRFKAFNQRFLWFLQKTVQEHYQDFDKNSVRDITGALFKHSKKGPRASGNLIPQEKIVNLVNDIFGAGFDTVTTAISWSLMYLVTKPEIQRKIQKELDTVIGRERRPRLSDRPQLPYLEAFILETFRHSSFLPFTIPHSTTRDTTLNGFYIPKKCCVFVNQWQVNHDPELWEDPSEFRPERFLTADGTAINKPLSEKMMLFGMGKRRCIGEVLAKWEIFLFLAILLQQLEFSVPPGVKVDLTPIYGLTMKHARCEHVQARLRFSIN

inhibition [1]: 86%
inhibition [2]: 87%
inhibition [3]: 48%
inhibition [4]: 74%
inhibition [5]: 99%
inhibition [6]: 99%
inhibition [7]: 97%
inhibition [8]: 99%
inhibition [9]: inactive
inhibition [10]: inactive
inhibition [11]: inactive
inhibition [12]: Active
inhibition [13]: Active
inhibition [14]: Active
half-life [15]: > 185 min
inhibition (INH) (Cytochrome P450 3A4): Not Active
inhibition (INH) (Cytochrome P450 3A5): Not Active
inhibition (INH) (Cytochrome P450 2D6): Active
inhibition (INH) (Cytochrome P450 2C9): Active
inhibition (INH) (Cytochrome P450 1A2): Active
inhibition (INH) (Cytochrome P450 2C19): Active
inhibition [18]: inactive
inhibition [19]: inactive
inhibition [20]: inactive
inhibition [21]: Active
inhibition [22]: Active
inhibition [23]: Active
inhibition [24]: Active
inhibition [25]: Active
inhibition [26]: Active
Structure (SMILES): NC(=O)c1ccc(NS(=O)(=O)c2cccc(-c3n[nH]c4cc(F)ccc34)c2)cc1
Activity (HPAF-II [16]): Active
Activity (MIA PaCa-2 [17]): Active
Activity (HPAF-II [27]): Active
Activity (MIA PaCa-2 [28]): Active
